MIC, inhibition and IC50 data for 28 compounds are collected here from ChEMBL document CHEMBL1159109, “Design and synthesis of some new quinoline-3-carbohydrazone derivatives as potential antimycobacterial agents” (Bioorg Med Chem Lett, 2010).

Converted amounts (≈) assume the structure as drawn.

In test [1] the test system is Mycobacterium tuberculosis. Description: Antimycobacterial activity against Mycobacterium tuberculosis H37Rv ATCC 27294 after 7 days by resazurin assay. Format: functional. To be noted: H37Rv ATCC 27294, 168 h. In outline:
(§1)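 Broth microdilution resazurin assay. Culture diluted to McFarland 2 standard in the same medium and added to fresh medium. Test compounds from 2 mg/mL DMF stocks, first tested at 1, 10 and 100, then at 0.3125–5; DMF-only controls. Incubated 37 °C for 7 days, then 0.01% resazurin added. Blue-to-pink change scored; MIC taken as lowest concentration preventing the colour change.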

For test [2], the system named is Mycolicibacterium smegmatis. Description: Antimycobacterial activity against Mycobacterium smegmatis MC2 155 ATCC 19420 after 7 days by resazurin assay. Format: functional. The settings on record: MC2 155 ATCC 19420, 168 h. In outline:
as §1
For orientation: Alamar Blue is a resazurin reagent that responds to reducing activity.

Test [3] relates to Mycolicibacterium fortuitum. Description: Antimycobacterial activity against Mycobacterium fortuitum ATCC 19542 after 7 days by resazurin assay. The class given is functional. The settings on record: ATCC 19542, 168 h. An outline of the steps:
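M. fortuitum ATCC 19542 culture diluted to McFarland 2 standard in medium and dispensed into 96-well plates. Compounds came from 2 mg/mL DMF stocks and were screened at 1, 10 and 100, then retested at […]. Controls received DMF alone. After 7 days at 37 °C, 0.01% resazurin was added and colour read after 1 h at 37 °C. MIC was the level keeping the dye blue.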

Test [4] deals with Mycobacterium. In words: Inhibition of Mycobacterium membrane bound ATP synthase. Set-up: concentration or dose not given beside the values. The settings on record: concentration not given here.
Test [5] relates to Vero. Description: Cytotoxicity against african green monkey Vero cells after 72 hrs by MTT assay. Format: cell-based. The settings on record: Chlorocebus sabaeus. In outline: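 Cells were exposed for 72 h, then viability was read as cellular conversion of MTT to formazan with a non-radioactive cell proliferation kit.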
A general note: Tetrazolium assays rely on reduction of a dye to a coloured formazan, in cell work by metabolically active cells.

Usually MIC stands for the lowest concentration found to suppress growth. The term inhibition denotes the percentage by which the read-out fell short of the control. In the case of `CSc1ccccc1/C=N/NC(=O)c1cnc2c(C(F)(F)F)cccc2c1N[C@@H](CSc1ccccc1)CC(=O)N(C)C`, the minimal inhibitory concentration (MIC) in test [1], in test [2] and in test [3] was above 100 µg/mL in each case. The compound further yielded an inhibition in test [4] of 0%.

As for `CSc1ccccc1/C=N/NC(=O)c1cnc2ccc(F)cc2c1N[C@@H](CSc1ccccc1)CC(=O)N(C)C`, the MIC in test [1], in test [2] and in test [3] was above 100 µg/mL in each case. This compound displayed an inhibition in test [4] of 0%.

As a reminder, the IC50 is the concentration that gives 50% inhibition. With `CN(C)C(=O)C[C@H](CSc1ccccc1)Nc1c(C(=O)N/N=C/c2cccnc2)cnc2ccc(F)cc12`, the MIC is 5 µg/mL (≈ 9.42 µM) in test [1], above 100 µg/mL in test [2] and 10 µg/mL (≈ 18.8 µM) in test [3]. Besides, the inhibition in test [4] was 90%. In test [5], this compound had a half-maximal inhibitory concentration (IC50) above 62.5 µg/mL.

Take `CN(C)C(=O)C[C@H](CSc1ccccc1)Nc1c(C(=O)N/N=C/c2ccccc2F)cnc2c(C(F)(F)F)cccc12`: the MIC in test [1] was 2.5 µg/mL (≈ 4.18 µM); in test [2] it was 5 µg/mL (≈ 8.37 µM); in test [3], above 100 µg/mL. The same compound displayed an inhibition in test [4] of 90%. In test [5], this compound had an IC50 above 62.5 µg/mL.

`NNC(=O)c1ccncc1` [ISONIAZID]: the minimal inhibitory concentration (MIC) amounted to 1 µg/mL (≈ 7.29 µM) in test [1], 50 µg/mL (≈ 365 µM) in test [2] and 12.5 µg/mL (≈ 91.1 µM) in test [3]. This compound also gave an inhibition in test [4] above 95%. Moreover, in test [5], the IC50 is above 62.5 µg/mL.

Regarding `CN(C)C(=O)C[C@H](CSc1ccccc1)Nc1c(C(=O)N/N=C/c2ccc(F)cc2)cnc2ccc(F)cc12`, the MIC came out at 1 µg/mL (≈ 1.83 µM) in test [1], 10 µg/mL (≈ 18.3 µM) in test [2] and 5 µg/mL (≈ 9.13 µM) in test [3]. Also, in test [4], the inhibition came to 95%. The same compound yielded a concentration for half-maximal inhibition (IC50) in test [5] above 62.5 µg/mL.

Turning to `COc1ccc(/C=N/NC(=O)c2cnc3c(C(F)(F)F)cccc3c2N[C@@H](CSc2ccccc2)CC(=O)N(C)C)cc1`, the minimum inhibitory concentration (MIC) in test [1], in test [2] and in test [3] was above 100 µg/mL in each case. Moreover, the inhibition in test [4] was 0%.

On to `CN(C)C(=O)C[C@H](CSc1ccccc1)Nc1c(C(=O)N/N=C/c2cccc(OC(F)(F)C(F)F)c2)cnc2c(C(F)(F)F)cccc12`, for which the minimal inhibitory concentration (MIC) in test [1] was 1 µg/mL (≈ 1.44 µM); in test [2] it was 5 µg/mL (≈ 7.19 µM); in test [3], 2.5 µg/mL (≈ 3.59 µM). Also, in test [4], the inhibition was above 95%. The compound also showed an IC50 in test [5] above 62.5 µg/mL.

On to `CN(C)C(=O)C[C@H](CSc1ccccc1)Nc1c(C(=O)N/N=C/c2cccnc2)cnc2c(C(F)(F)F)cccc12`, for which the minimum inhibitory concentration (MIC) in test [1] stood at 0.625 µg/mL (≈ 1.08 µM); in test [2], 2.5 µg/mL (≈ 4.31 µM); in test [3] it was 1 µg/mL (≈ 1.72 µM). The inhibition in test [4] was above 95%. The half-inhibitory concentration (IC50) in test [5] is above 62.5 µg/mL.

In the case of `CN(C)C(=O)C[C@H](CSc1ccccc1)Nc1c(C(=O)N/N=C/c2cc(F)ccc2O)cnc2c(C(F)(F)F)cccc12`, the minimal inhibitory concentration (MIC) in test [1] was 10 µg/mL (≈ 16.3 µM); in test [2], above 100 µg/mL; in test [3], above 100 µg/mL. In test [4], this compound had an inhibition of 0%.

As for `COc1ccc(/C=N/NC(=O)c2cnc3c(C(F)(F)F)cccc3c2N[C@@H](CSc2ccccc2)CC(=O)N(C)C)cc1O`, the minimal inhibitory concentration (MIC) was 5 µg/mL (≈ 7.99 µM) in test [1], above 100 µg/mL in test [2] and 10 µg/mL (≈ 16 µM) in test [3]. Further, the inhibition in test [4] was 90%. For the same compound, the IC50 in test [5] is above 62.5 µg/mL.

`CN(C)C(=O)C[C@H](CSc1ccccc1)Nc1c(C(=O)N/N=C/c2cc(F)ccc2O)cnc2ccc(F)cc12`: the results for the MIC in test [1], in test [2] and in test [3] were 10 µg/mL (≈ 17.7 µM), above 100 µg/mL and above 100 µg/mL, respectively. Besides, in test [4], the inhibition is 0%.

For `CN(C)C(=O)C[C@H](CSc1ccccc1)Nc1c(C(=O)N/N=C/c2ccc(Br)s2)cnc2c(C(F)(F)F)cccc12`, the values for the MIC in test [1], in test [2] and in test [3] were 10 µg/mL (≈ 15 µM), above 100 µg/mL and above 100 µg/mL, respectively. In test [4], this compound had an inhibition of 90%. In test [5], this compound registered an IC50 above 62.5 µg/mL.

Take `CN(C)C(=O)C[C@H](CSc1ccccc1)Nc1c(C(=O)N/N=C/c2cccc(OC(F)(F)C(F)F)c2)cnc2ccc(F)cc12`: the MIC was 0.625 µg/mL (≈ 0.968 µM) in test [1], 2.5 µg/mL (≈ 3.87 µM) in test [2] and 1 µg/mL (≈ 1.55 µM) in test [3]. In test [4], this compound had an inhibition above 95%. In test [5], this compound gave a half-inhibitory concentration (IC50) above 62.5 µg/mL.

In the case of `CCCCCCCC/C=N/NC(=O)c1cnc2ccc(F)cc2c1N[C@@H](CSc1ccccc1)CC(=O)N(C)C`, the minimum inhibitory concentration (MIC) in test [1] was determined as 1 µg/mL (≈ 1.77 µM); in test [2] it was 10 µg/mL (≈ 17.7 µM); in test [3] it was 5 µg/mL (≈ 8.84 µM). This compound also gave an inhibition in test [4] above 95%. For the same compound, the IC50 in test [5] is above 62.5 µg/mL.

Turning to `CSCC/C=N/NC(=O)c1cnc2c(C(F)(F)F)cccc2c1N[C@@H](CSc1ccccc1)CC(=O)N(C)C`, the MIC is 10 µg/mL (≈ 17.3 µM) in test [1], above 100 µg/mL in test [2] and above 100 µg/mL in test [3]. The same compound registered an inhibition in test [4] of 90%.

Regarding `CN(C)C(=O)C[C@H](CSc1ccccc1)Nc1c(C(=O)N/N=C/c2ccc(Br)s2)cnc2ccc(F)cc12`, the minimum inhibitory concentration (MIC) in test [1], in test [2] and in test [3] was above 100 µg/mL in each case. In test [4], this compound registered an inhibition of 0%.

In the case of `CSCC/C=N/NC(=O)c1cnc2ccc(F)cc2c1N[C@@H](CSc1ccccc1)CC(=O)N(C)C`, the MIC in test [1], in test [2] and in test [3] was above 100 µg/mL each time. The inhibition in test [4] was determined as 0%.

`CCCCCCCC/C=N/NC(=O)c1cnc2c(C(F)(F)F)cccc2c1N[C@@H](CSc1ccccc1)CC(=O)N(C)C`: the MIC in test [1] is 1 µg/mL (≈ 1.62 µM); in test [2], 10 µg/mL (≈ 16.2 µM); in test [3], 5 µg/mL (≈ 8.12 µM). Also, the inhibition in test [4] is above 95%. Besides, in test [5], the IC50 was above 62.5 µg/mL.

`COc1ccc(/C=N/NC(=O)c2cnc3ccc(F)cc3c2N[C@@H](CSc2ccccc2)CC(=O)N(C)C)c(F)c1`: the MIC in test [1] was 5 µg/mL (≈ 8.66 µM); in test [2], above 100 µg/mL; in test [3] it was above 100 µg/mL. Besides, in test [4], the inhibition is 0%.

Turning to `COc1ccc(/C=N/NC(=O)c2cnc3c(C(F)(F)F)cccc3c2N[C@@H](CSc2ccccc2)CC(=O)N(C)C)c(F)c1`, the MIC in test [1] is 10 µg/mL (≈ 15.9 µM); in test [2], above 100 µg/mL; in test [3] it was above 100 µg/mL. In test [4], this compound returned an inhibition of 90%.

On to `CN(C)C(=O)C[C@H](CSc1ccccc1)Nc1c(C(=O)N/N=C/c2ccccc2F)cnc2ccc(F)cc12`, for which the minimal inhibitory concentration (MIC) came out at 1 µg/mL (≈ 1.83 µM) in test [1], 10 µg/mL (≈ 18.3 µM) in test [2] and 5 µg/mL (≈ 9.13 µM) in test [3]. The inhibition in test [4] was above 95%. Besides, in test [5], the IC50 is above 62.5 µg/mL.

Regarding `COc1ccc(/C=N/NC(=O)c2cnc3ccc(F)cc3c2N[C@@H](CSc2ccccc2)CC(=O)N(C)C)cc1`, the MIC is 10 µg/mL (≈ 17.9 µM) in test [1], above 100 µg/mL in test [2] and above 100 µg/mL in test [3]. The same compound gave an inhibition in test [4] of 0%.

Consider `CN(C)C(=O)C[C@H](CSc1ccccc1)Nc1c(C(=O)N/N=C/c2ccc(F)cc2)cnc2c(C(F)(F)F)cccc12`, for which the minimal inhibitory concentration (MIC) is 5 µg/mL (≈ 8.37 µM) in test [1], above 100 µg/mL in test [2] and 10 µg/mL (≈ 16.7 µM) in test [3]. The compound also gave an inhibition in test [4] of 90%. Besides, in test [5], the 50% inhibitory concentration (IC50) is above 62.5 µg/mL.

In the case of `COc1ccc(/C=N/NC(=O)c2cnc3ccc(F)cc3c2N[C@@H](CSc2ccccc2)CC(=O)N(C)C)cc1O`, the MIC in test [1] was 5 µg/mL (≈ 8.69 µM); in test [2], above 100 µg/mL; in test [3] it was 5 µg/mL (≈ 8.69 µM). Also, the inhibition in test [4] was 90%. Further, the IC50 in test [5] is above 62.5 µg/mL.

With `CN(C)C(=O)C[C@H](CSc1ccccc1)Nc1c(C(=O)N/N=C/c2ccc(OC(F)(F)F)cc2)cnc2c(C(F)(F)F)cccc12`, the MIC in test [1] was 5 µg/mL (≈ 7.53 µM); in test [2] it was above 100 µg/mL; in test [3], 5 µg/mL (≈ 7.53 µM). In test [4], this compound showed an inhibition of 90%. The same compound registered an IC50 in test [5] above 62.5 µg/mL.

For the compound `CN(C)C(=O)C[C@H](CSc1ccccc1)Nc1c(C(=O)N/N=C/c2ccc(OC(F)(F)F)cc2)cnc2ccc(F)cc12`, the minimal inhibitory concentration (MIC) in test [1] was 2.5 µg/mL (≈ 4.07 µM); in test [2], above 100 µg/mL; in test [3] it was 5 µg/mL (≈ 8.15 µM). In addition, the inhibition in test [4] was 90%. In addition, in test [5], the half-inhibitory concentration (IC50) is above 62.5 µg/mL.

In the case of `CO[C@H]1/C=C/O[C@@]2(C)Oc3c(C)c(O)c4c(O)c(c(/C=N/N5CCN(C)CC5)c(O)c4c3C2=O)NC(=O)/C(C)=C\C=C\[C@H](C)[C@H](O)[C@@H](C)[C@@H](O)[C@@H](C)[C@H](OC(C)=O)[C@@H]1C` [RIFAMPIN], the minimum inhibitory concentration (MIC) in test [1] is 0.5 µg/mL (≈ 0.608 µM); in test [2] it was 1.5 µg/mL (≈ 1.82 µM); in test [3], 1.5 µg/mL (≈ 1.82 µM). Also, in test [4], the inhibition was above 95%. This compound also registered an IC50 in test [5] above 62.5 µg/mL.
